In ChEMBL document CHEMBL1649190, “Identification and characterization of mefloquine efficacy against JC virus in vitro” (Antimicrob Agents Chemother, 2009):
Where a name gives a salt, the structure may show the parent alone.

Key:
[1] = tested on: JC polyomavirus; experiment: microbe, parasite or virus in culture; type: functional, cell-based; conditions: M1/SVEdelta, SVG-A, 72 h
[2] = in vitro; conditions: human
[3] = in vitro; conditions: human; remark: listed apart in the source
[4] = tested on: Plasma; experiment: Drug concentration in human plasma; type: ADME, cell-free; conditions: read-out: Drug uptake
[5] = tested on: JC polyomavirus; experiment: Antiviral activity against JC polyomavirus M1/SVEdelta infected in human SVG-A cells assessed as inhibition of viral replication after 3 days; conditions: 72 h
[6] = Lipophilicity, log P of the compound; type: physicochemical; conditions: octanol/water
[7] = tested on: JC polyomavirus; experiment: Antiviral activity against JC polyomavirus Mad1 infected in human PHFG cells assessed as inhibition of viral replication after 7 to 10 days
[8] = tested on: JC polyomavirus; experiment: Antiviral activity against JC polyomavirus Mad4 infected in human SVG-A cells assessed as inhibition of viral replication after 3 days; type: functional, cell-based; conditions: 72 h
Outline: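 SVG-A cells (2,000/well) in MEM with 2% heat-inactivated FBS and 4 mM L-glutamine were exposed to JCV(Mad4) plus compound over a concentration range for 60 min at 37°C. Drug-containing medium was then added. Cells were fixed, then stained for VP1 (PAb597) and DAPI and imaged. Infection rate was % VP1+/DAPI+ cells; inhibition was scaled to infected and uninfected controls. EC50 came from a sigmoid fit, n = 5.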

[9] = SVG-A cells infected with JC polyomavirus M1/SVEdelta

SMILES: O[C@H](c1cc(C(F)(F)F)nc2c(C(F)(F)F)cccc12)[C@@H]1CCCCN1 (racemic) [(R,S)-MEFLOQUINE]
- EC50 [1]: 2.7 µM

SMILES: O[C@@H](c1cc(C(F)(F)F)nc2c(C(F)(F)F)cccc12)[C@H]1CCCCN1 [(S,R)-MEFLOQUINE]
- EC50 [1]: 4.5 µM

SMILES: CC(C)c1ccc2c(c1)CC[C@H]1[C@](C)(C(N)=O)CCC[C@]21C [DEHYDROABIETAMIDE]
- CC50 ([2]; SVG-A cells): > 40 µM
- selectivity ratio [3, 9]: > 2

SMILES: O=C(O)Cc1ccccc1Nc1c(Cl)cccc1Cl [DICLOFENAC SODIUM]
- CC50 ([2]; SVG-A cells): 30.5 µM
- selectivity ratio [3, 9]: > 2
- concentration [4]: 8 µM
- EC50 [1]: 8.3 µM

SMILES: COc1cc(C)c(C(=O)Oc2cc(C)c(C(=O)O)c(O)c2C)c(OC)c1C [DIFFRACTAIC ACID]
- CC50 ([2]; SVG-A cells): > 40 µM
- selectivity ratio [3, 9]: > 2
- EC50 [1]: 14.4 µM

SMILES: COc1ccc([C@@H]2Sc3ccccc3N(CCN(C)C)C(=O)[C@@H]2OC(C)=O)cc1 [DILTIAZEM HYDROCHLORIDE]
- CC50 ([2]; SVG-A cells): > 40 µM
- concentration [4]: 0.5 µM
- EC50 [1]: 8.5 µM

SMILES: O=C(O)c1ccccc1Nc1cccc(C(F)(F)F)c1 [FLUFENAMIC ACID]
- selectivity ratio [3, 9]: > 3
- EC50 [1]: 11 µM

SMILES: Cc1c(Nc2ncccc2C(=O)O)cccc1C(F)(F)F [FLUNIXIN MEGLUMINE]
- CC50 ([2]; SVG-A cells): > 40 µM
- selectivity ratio [3, 9]: > 2
- EC50 [1]: 14.5 µM

SMILES: CC(=O)O[C@H]1C[C@@]2(C)[C@@H](C[C@@H](O)[C@H]3[C@@]4(C)CC[C@@H](O)[C@@H](C)[C@@H]4CC[C@@]32C)/C1=C(\CCC=C(C)C)C(=O)O [FUSIDIC ACID]
- CC50 ([2]; SVG-A cells): > 40 µM
- selectivity ratio [3, 9]: > 2
- concentration [4]: 19 µM
- EC50 [1]: 8.6 µM

SMILES: Cc1nccc2c1[nH]c1ccccc12 [HARMAN]
- CC50 ([2]; SVG-A cells): > 40 µM
- selectivity ratio [3, 9]: > 2
- EC50 [1]: 14.4 µM

SMILES: CC1=C(/C=C/C(C)=C/C=C/C(C)=C\C(=O)O)C(C)(C)CCC1 [ISOTRETINOIN]
- CC50 ([2]; SVG-A cells): > 40 µM
- selectivity ratio ([3]; svg-a): > 2
- concentration [4]: 24 µM
- EC50 [1]: 4.4 µM

SMILES: Cc1cccc(Nc2ccccc2C(=O)O)c1C [MEFENAMIC ACID]
- CC50 ([2]; SVG-A cells): > 40 µM
- selectivity ratio [3, 9]: > 2
- concentration [4]: 40 µM
- EC50 [1]: 10.9 µM

SMILES: OC(c1cc(C(F)(F)F)nc2c(C(F)(F)F)cccc12)C1CCCCN1 (configuration not stated) [MEFLOQUINE]
- CC50 ([2]; svg-a): 16.1 µM
- IC50 [5]: 4 µM
- selectivity ratio ([3]; svg-a): > 2
- concentration [4]: 6 µM
- EC50 [1]: 4 µM
- IC50 [1]: 3.9 µM
- logP [6]: 2.47
- IC50 [7]: 5 µM
- IC50 [8]: 4 µM

SMILES: Clc1ccc(COC(Cn2ccnc2)c2ccc(Cl)cc2Cl)c(Cl)c1 (configuration not stated) [MICONAZOLE NITRATE]
- CC50 ([2]; svg-a): 22.9 µM

SMILES: CCC(=O)Nc1ccc(Cl)c(Cl)c1 [PROPANIL]
- CC50 ([2]; SVG-A cells): > 40 µM
- selectivity ratio [3, 9]: > 2
- EC50 [1]: 7.8 µM

SMILES: Cc1c(Cl)cccc1Nc1ccccc1C(=O)O [TOLFENAMIC ACID]
- selectivity ratio [3, 9]: > 3
- EC50 [1]: 15 µM

SMILES: O=c1c2ccccc2oc2ccccc12 [XANTHONE]
- CC50 ([2]; SVG-A cells): > 40 µM
- selectivity ratio [3, 9]: > 2
- EC50 [1]: 16.8 µM
